From PubChem
rRNA inh HTS: inhibitors of bacterial rRNA selective over humanized ribosomes. 1.6% of 350,000 active. E. coli WT GFP vs humanized-ribosome RFP mutants, fluorescence, 24 h; stronger effect = lower value; DMSO median 0, no signal -100. GFP signal change (wild-type ribosome), % (no concentration beside the values);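 active means significant combined selectivity score with lowered wild-type GFP, culture density cut under 30%, mutant RFP and density less affected; inactive means any of these conditions unmet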
LGR2 antag: blocks bursicon-induced cAMP signaling via Drosophila LGR2; HEK293 LGR2, CRE-luciferase, bursicon-stimulated, 4 h; inhibition, % at 9.99 µM; 0.35% of 380,000 active;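 active means drop in luminescence signal, shown as inhibition above about 50% in the replicate tests, limit read from the data, passing the limit was not always enough; inconclusive means probably only some replicates passing the limit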;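 further: agonist challenge used bursicon conditioned medium at about half maximal strength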
E-sel inducer: E-selectin induction on HUVECs | P16581 | HUVEC E-selectin immunofluorescence imaging; normalized: neutral wells 0, TNF-alpha wells 100 | activation, % at 7.58 µM | 0.37% of 260,000 active | AID 686992;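 active means mean E-selectin-positive cell signal at least 10% of the positive control, reached in at least 60% of replicates, without over 20% cell loss; inconclusive means no rule given, readout overlaps actives, possibly toxicity-flagged; inactive means the rest, including those meeting only one limit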
Target sequence (P16581 whole entry, looked up): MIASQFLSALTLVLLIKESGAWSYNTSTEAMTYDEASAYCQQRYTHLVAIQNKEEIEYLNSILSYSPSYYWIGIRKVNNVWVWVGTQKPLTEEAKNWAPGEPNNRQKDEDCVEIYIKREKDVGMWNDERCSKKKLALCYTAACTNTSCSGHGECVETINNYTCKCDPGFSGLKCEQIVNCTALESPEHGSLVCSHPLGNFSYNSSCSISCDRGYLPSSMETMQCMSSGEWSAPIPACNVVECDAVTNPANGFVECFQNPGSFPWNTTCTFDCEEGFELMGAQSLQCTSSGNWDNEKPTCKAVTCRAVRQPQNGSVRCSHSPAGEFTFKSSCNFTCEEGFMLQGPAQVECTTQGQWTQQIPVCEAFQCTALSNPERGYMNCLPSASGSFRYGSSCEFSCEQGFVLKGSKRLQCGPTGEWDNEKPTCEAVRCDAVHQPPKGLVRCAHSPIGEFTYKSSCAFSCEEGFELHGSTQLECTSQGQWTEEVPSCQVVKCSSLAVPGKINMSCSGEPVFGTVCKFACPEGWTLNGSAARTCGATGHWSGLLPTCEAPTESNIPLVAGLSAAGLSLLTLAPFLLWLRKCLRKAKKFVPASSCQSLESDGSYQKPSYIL
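Test system: HUVEC | Signal: Immunofluorescence imaging | Read-out: Percent E-selectin-positive cells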
EWS-Fli block: EWS/Fli transcriptional activity inhibition; 0.67% of 350,000 active; inhibition, % at 12.6 µM; A673 NR0B1-luciferase reporter, viability-normalised;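 active means mean inhibition of at least 50% after viability correction, with every replicate also passing that limit; inconclusive means mean reaches 50% but only one of two replicates passes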;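 further: firefly luciferase signal divided by Alamar Blue viability fluorescence both relative to DMSO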
An asterisk follows results filed as active; ? = inconclusive; . = no result given. In the library only some 2.4% were active in any assay of this set; here they are far more common.

SMILES | rRNA inh HTS | LGR2 antag | E-sel inducer | EWS-Fli block
Cc1ccc(S(=O)(=O)N(C)C[C@H]2OCCCC[C@@H](C)Oc3ccc(NC(=O)Nc4ccccc4)cc3C(=O)N([C@H](C)CO)C[C@H]2C)cc1 | 0.2 | 18.8 | . | 6.5
CCCCNC1=CC(=O)C(NCCCC)=CC1=O | 1.1 | 14.7 | -0.2 | -17.8
COc1ccc(S(=O)(=O)Nc2cccc3c2O[C@@H](CN(C)C(=O)Nc2c(C)noc2C)[C@@H](C)CN([C@@H](C)CO)C3=O)cc1 | 2.6 | -6.8 | -6.5 | -1.0
Cc1noc(C)c1CSCC(=O)Nc1nc2ccccc2s1 | -22.9* | -7.1 | . | -3.0
CN1CCC(N(C)C(=O)/C=C/c2cn(-c3ccccc3)nc2-c2cccs2)CC1 | -19.5 | 78.0* | . | 30.2
CC(=O)C12OC1CC1C3CCC4=CC(=O)CCC4(C)C3CCC12C (stereo unspecified) | -23.2* | 1.3 | . | 8.5
COc1ccc(NS(=O)(=O)c2cc(NC(=O)c3ccc(=O)[nH]n3)ccc2N2CCOCC2)cc1 | -27.4* | 9.9 | . | 7.7
CN(Cc1ccccc1)S(=O)(=O)c1ccc(S(=O)(=O)N(Cc2ccc(F)cc2)C2CCCC2)cc1 | . | -0.7 | . | .
CC(C)NC(=O)N1CC[C@H]2[C@@H]1c1cc(C#Cc3cccnc3)ccc1N(C)[C@H]2CO | -1.1 | -27.1 | 0.8 | 0.7
CCOC(=O)C1CCN(C2=NC(=O)/C(=C/c3ccccc3OC)S2)CC1 | -24.1* | -18.2 | 1.1 | -12.7
CCCNC(=O)N1CC2(CCN(C)CC2)c2c(n(C)c3cc(OC)ccc23)[C@H]1CO | 3.4 | -3.0 | 0.3 | -4.3
CC[N+](CC)(CC)CCCCOc1ccc2c(c1)C(=O)c1cc(OCCCC[N+](CC)(CC)CC)ccc1-2 | -54.1* | -3.5 | . | 3.4
O=C(COC(=O)c1cccs1)c1ccc2c(c1)OCCO2 | -20.6 | 81.6* | . | -27.2
C/C=C/c1ccccc1[C@H]1[C@@H](C#N)N(C(=O)CN2CCOCC2)[C@@H]1CO | 1.5 | -15.3 | 0.1 | -10.8
O=C(O)/C=C/C(=O)Nc1nc(-c2ccc3ccccc3c2)cs1 | -33.6* | -5.6 | . | 2.1
COc1cc(/C=C(\C#N)C(=O)N2CCOCC2)ccc1OCc1ccccc1 | -5.1 | -32.8 | -1.5 | -50.4
CCCNC(=O)N1[C@H](C#N)[C@H](c2ccc(C3=CCCCC3)cc2)[C@@H]1CO | -29.0 | . | . | 11.2
CCOc1ccccc1N/C(=C(/C(Cl)=C(Cl)Cl)[N+](=O)[O-])n1cncn1 | -25.1* | 4.4 | . | -5.3
COCCNC(=S)N1CCN(c2nc(-c3ccc(Cl)cc3)cs2)CC1 | -21.1 | 5.3 | . | 8.4
O=C(C1CCC1)N1CC[C@@H]2[C@H](CO)Nc3ccc(C#Cc4cccc(F)c4)cc3[C@@H]21 | -4.0 | 6.3 | 30.6* | -2.9
COc1ccc(-c2cnc3c(c2)C(=O)N([C@H](C)CO)C[C@H](C)[C@H](CN(C)C(=O)C2CCCCC2)O3)cc1 | -0.6 | 7.9 | 0.2 | -3.9
CO[C@H]1CN(C)C(=O)c2ccc(NC(=O)Nc3ccccc3)cc2OC[C@H](C)N(C(=O)CN(C)C)C[C@H]1C | 1.4 | -6.7 | 0.0 | -11.0
C[C@H](CO)N1C[C@H](C)[C@H](CN(C)Cc2ccc(C(F)(F)F)cc2)Oc2c(NS(C)(=O)=O)cccc2C1=O | 0.8 | -9.8 | -4.2 | -2.6
CCCC(=O)Nc1ccc2c(c1)C(=O)N(C)C[C@@H](OC)[C@@H](C)CN(C(=O)c1ccccn1)[C@@H](C)CO2 | -0.2 | 1.4 | 0.3 | 0.1
CCC1CCCCN1C(=O)c1cc(COc2ccc3ncccc3c2)on1 (stereo unspecified) | -30.1* | -0.9 | -3.8 | 20.0
SMILES | rRNA inh HTS | LGR2 antag | E-sel inducer | EWS-Fli block
CCOCCOC(=O)c1[nH]c2c(c1C)C(=O)CC(c1ccccc1)C2 (stereo unspecified) | 9.1 | -4.3 | 1.2 | ?
CC=Cc1ccc2n(c1=O)C[C@@H]1[C@@H](CO)[C@H](C(=O)NCCN3CCCC3)N(C(=O)NC(C)C)[C@H]21 (mixture of isomers) | 2.5 | 21.6 | -0.3 | -3.5
C[C@H]1CN([C@@H](C)CO)C(=O)Cc2cc(NC(=O)C3CC3)ccc2O[C@H]1CN(C)C(=O)NC1CCCCC1 | 4.7 | -1.2 | -0.2 | -6.8
CCOc1ccc2nc(NC(=O)C3(C)CC3(Br)Br)sc2c1 (stereo unspecified) | -41.9* | -119.5 | 0.5 | -107.1
Cc1ccc(S(=O)(=O)Nc2ccccc2CNc2ccccn2)cc1 | -28.4* | -9.5 | 0.3 | 11.0
C[C@@H]1CN([C@H](C)CO)C(=O)c2c(c3ccccc3n2C)-c2ccccc2CO[C@H]1CN(C)C(=O)c1ccc(F)cc1 | 0.4 | 6.4 | -0.2 | -7.0
O=C(CSc1nnc(-c2c[nH]c3ccccc23)o1)N1CCCCC1 | -32.5* | -20.8 | . | -37.1
C[C@@H]1CN([C@@H](C)CO)C(=O)c2c(c3ccccc3n2C)-c2ccccc2CO[C@@H]1CN(C)Cc1ccccc1 | -6.7 | . | . | .
Cc1ccc(-n2nnnc2-c2cnc3ccc(Cl)cc3c2-c2ccccc2)cc1 | . | . | 1.3 | .
O=C(O)c1[nH]c2ccc(Cl)cc2c1CCN1C(=O)c2ccccc2C1=O | -36.6 | 17.7 | 0.2 | 5.0
C[C@@H]1CN([C@@H](C)CO)C(=O)c2cc(NS(=O)(=O)c3ccccc3)ccc2O[C@H]1CN(C)Cc1ccncc1 | 2.1 | 2.6 | -3.4 | 0.6
COc1ccc(CC(=O)Nc2cccc(-c3nnc(-c4ccc(C)cc4)o3)c2)cc1OC | 16.6 | 94.2* | . | -18.1
O=C(C[C@@H]1CC[C@H](NC(=O)Cc2ccccn2)[C@@H](CO)O1)NCCc1ccncc1 | 4.6 | 0.7 | -0.2 | -5.1
Cc1ccc(SCC(=O)Nc2ccc(S(=O)(=O)Nc3nccs3)cc2)cc1 | -37.1* | -10.0 | . | 7.1
COc1ccccc1Nc1nc(N)nc(CCl)n1 | 9.5 | 11.8 | -0.2 | 57.2*
Cc1ccc(S(=O)(=O)Nc2c(C)cc([N+](=O)[O-])cc2C)cc1 | -22.2* | 4.2 | 0.2 | -2.2
COc1cccc(S(=O)(=O)N2CC[C@@H]3[C@H](CO)Nc4ccc(Br)cc4[C@@H]32)c1 | -4.5 | 7.0 | -0.4 | -9.7
COc1ccc(NC(=O)N(C)C[C@@H]2OCc3ccccc3-c3c(n(C)c4ccccc34)C(=O)N([C@H](C)CO)C[C@@H]2C)cc1 | 2.8 | . | . | -8.4
O=C(Nn1c(COc2ccccc2)nc2ccccc2c1=O)C(Cl)(Cl)Cl | -15.3* | -29.5 | 0.0 | -27.3
CCOCCOC(=O)c1[nH]c2c(c1C)C(=O)CC(c1cccs1)C2 (stereo unspecified) | 12.0 | -19.8 | 0.8 | 52.8*
COc1cccc(NC(=O)C[C@@H]2CC[C@H]3[C@@H](COc4ccc(NC(=O)C5CCCC5)cc4C(=O)N3C)O2)c1 | -2.5 | . | . | .
